ChEMBL document CHEMBL3351461, “Discovery of novel, dual mechanism ERK inhibitors by affinity selection screening of an inactive kinase” (J Med Chem, 2014)
Each block holds one molecule with its values, some of them ahead of it. Calls of active or inactive are those of the source. The calls are words filed in the database; no cut-off is given here.

Key:
[1] = target: T1, Mitogen-activated protein kinase 1 (Homo sapiens, UniProt P28482); assay: Inhibition of activated ERK2 (unknown origin) using IMAP peptide substrate after 30 mins by activated ERK2 assay
Procedure, shortened: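 IMAP fluorescence-polarization assay. Started with 1 μM substrate peptide (100 nM fluorescein-labelled) and 30 μM ATP. Run 30 min, stopped with IMAP beads, read after 30 min. N = 2.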

[2] = target: T1, Mitogen-activated protein kinase 1; assay: Binding to phosphorylated ERK2 (unknown origin) by temperature dependent fluorescence (TdF) assay
[3] = target: T1, Mitogen-activated protein kinase 1; assay: Binding to unphosphorylated ERK2 (unknown origin) by temperature dependent fluorescence (TdF) assay
[4] = target: Mitogen-activated protein kinase 1 (Mus musculus) (UniProt P63085); assay: Inhibition of inactive ERK2 (mouse) coupled with human MEK1 using IMAP peptide substrate after 30 mins by coupled ERK2 assay
[5] = target: T2, Dual specificity mitogen-activated protein kinase kinase; MEK1/2 (Homo sapiens) (UniProt P36507+Q02750); assay: Binding affinity to unphosphorylated MEK (unknown origin) by temperature dependent fluorescence (TdF) assay
[6] = target: T2, Dual specificity mitogen-activated protein kinase kinase; MEK1/2 (Homo sapiens); assay: Binding affinity to phosphorylated MEK (unknown origin) by temperature dependent fluorescence (TdF) assay
A2058 [7] = assay: Cytotoxicity against human A2058 cells expressing BRAF mutant after 3 days by proliferation assay; format: functional, cell-based; conditions: A2058, 72 h
Procedure, shortened: (§1)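 A2058, Colo-205 (2000 cells/well) or A375SM (1500 cells/well) in RPMI1640 with 10% FBS and penicillin–streptomycin, on collagen-coated plates. Cells attach for 2 h, then compound is added in DMSO (final 1.0% or 0.1%). Incubated 3 days at 37 °C, 5% CO2. Viability read by CellTiter-Glo luminescence.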

[8] = target: Tyrosine-protein kinase ABL1 (Homo sapiens, UniProt P00519); assay: Inhibition of ABL (unknown origin)
[9] = target: RAC-alpha serine/threonine-protein kinase (Homo sapiens, UniProt P31749); assay: Inhibition of AKT1 (unknown origin)
[10] = target: Cyclin-dependent kinase 2 (Homo sapiens, UniProt P24941); assay: Inhibition of CDK2 (unknown origin)
[11] = target: Serine/threonine-protein kinase B-raf (Homo sapiens, UniProt P15056); assay: Inhibition of B-RAF (unknown origin)
[12] = target: Serine/threonine-protein kinase Chk1 (Homo sapiens, UniProt O14757); assay: Inhibition of CHK1 (unknown origin)
[13] = target: Casein kinase I isoform delta (Homo sapiens, UniProt P48730); assay: Inhibition of CSNK1D (unknown origin)
[14] = target: Testis-specific serine/threonine-protein kinase 2 (Homo sapiens, UniProt Q96PF2); assay: Inhibition of TSSK2 (unknown origin)
Ephrin type-B receptor 4 = Ephrin type-B receptor 4 (Homo sapiens, UniProt P54760); assay: Inhibition of EPHB4 (unknown origin)
[15] = target: Receptor-type tyrosine-protein kinase FLT3 (Homo sapiens, UniProt P36888); assay: Inhibition of FLT3 (unknown origin)
[16] = target: Insulin-like growth factor 1 receptor (Homo sapiens, UniProt P08069); assay: Inhibition of IGF1R (unknown origin)
[17] = target: Inhibitor of nuclear factor kappa-B kinase subunit beta (Homo sapiens, UniProt O14920); assay: Inhibition of IKKbeta (unknown origin)
[18] = target: Interleukin-1 receptor-associated kinase 4 (Homo sapiens, UniProt Q9NWZ3); assay: Inhibition of IRAK4 (unknown origin)
[19] = target: Tyrosine-protein kinase JAK2 (Homo sapiens, UniProt O60674); assay: Inhibition of JAK2 (unknown origin)
[20] = target: Tyrosine-protein kinase Lck (Homo sapiens, UniProt P06239); assay: Inhibition of LCK (unknown origin)
[21] = target: Hepatocyte growth factor receptor (Homo sapiens, UniProt P08581); assay: Inhibition of MET (unknown origin)
[22] = target: Serine/threonine-protein kinase 3 (Homo sapiens, UniProt Q13188); assay: Inhibition of MST2 (unknown origin)
[23] = target: Serine/threonine-protein kinase Nek2 (Homo sapiens, UniProt P51955); assay: Inhibition of NEK2 (unknown origin)
[24] = target: Protein kinase C alpha type (Homo sapiens, UniProt P17252); assay: Inhibition of PKCA (unknown origin)
[25] = target: Serine/threonine-protein kinase PLK3 (Homo sapiens, UniProt Q9H4B4); assay: Inhibition of PLK3 (unknown origin)
[26] = target: Rho-associated protein kinase 2 (Homo sapiens, UniProt O75116); assay: Inhibition of ROCK2 (unknown origin)
[27] = target: Ribosomal protein S6 kinase alpha-3 (Homo sapiens, UniProt P51812); assay: Inhibition of RSK2 (unknown origin)
[28] = target: Epidermal growth factor receptor (Homo sapiens, UniProt P00533); assay: Inhibition of EGFR (unknown origin)
[29] = target: Mitogen-activated protein kinase 11 (Homo sapiens, UniProt Q15759); assay: Inhibition of p38beta (unknown origin)
[30] = target: Dual specificity mitogen-activated protein kinase kinase 1 (Homo sapiens, UniProt Q02750); assay: Inhibition of MEK1 (unknown origin)
[31] = target: Vascular endothelial growth factor receptor 1 (Homo sapiens, UniProt P17948); assay: Inhibition of VEGFR1 (unknown origin)
[32] = target: Cyclin-dependent kinase 4 (Homo sapiens, UniProt P11802); assay: Inhibition of CDK4 (unknown origin)
[33] = target: Glycogen synthase kinase-3 beta (Homo sapiens, UniProt P49841); assay: Inhibition of GSK3beta (unknown origin)
[34] = target: Cyclin-dependent kinase 6 (Homo sapiens, UniProt Q00534); assay: Inhibition of CDK6 (unknown origin)
A2058 [35] = assay: Inhibition of RSK phosphorylation in human A2058 cells after 4 hrs by immunoblotting analysis; format: cell-based
[36] = target: Mitogen-activated protein kinase 3 (Homo sapiens) (UniProt P27361); assay: Inhibition of ERK1 phosphorylation in human A2058 cells after 4 hrs by immunoblotting analysis; format: cell-based
Procedure, shortened: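 A2058 cells treated 4 h at 37 °C with 0–10000 nM compound (150, 312, 625, 1250, 2500, 5000, 10000 nM). Equal-protein lysates immunoblotted for phospho-ERK1,2 and total ERK1,2, developed by ECL. A MEK inhibitor serves as positive control.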

[37] = Cytotoxicity against human A375SM cells expressing BRAF mutant after 3 days by proliferation assay; format: functional, cell-based; conditions: A375-SM, 72 h; procedure, shortened: as §1
COLO 205 = assay: Cytotoxicity against human COLO205 cells expressing BRAF mutant after 3 days by proliferation assay; format: functional, cell-based; conditions: COLO 205, 72 h; procedure, shortened: as §1
CHL-1 = assay: Cytotoxicity against human CHL-1 cells expressing wild type BRAF after 3 days by proliferation assay; format: functional, cell-based; conditions: CHL-1, 72 h

Sequence of Mitogen-activated protein kinase 1 (Mus musculus) (P63085 whole entry, looked up): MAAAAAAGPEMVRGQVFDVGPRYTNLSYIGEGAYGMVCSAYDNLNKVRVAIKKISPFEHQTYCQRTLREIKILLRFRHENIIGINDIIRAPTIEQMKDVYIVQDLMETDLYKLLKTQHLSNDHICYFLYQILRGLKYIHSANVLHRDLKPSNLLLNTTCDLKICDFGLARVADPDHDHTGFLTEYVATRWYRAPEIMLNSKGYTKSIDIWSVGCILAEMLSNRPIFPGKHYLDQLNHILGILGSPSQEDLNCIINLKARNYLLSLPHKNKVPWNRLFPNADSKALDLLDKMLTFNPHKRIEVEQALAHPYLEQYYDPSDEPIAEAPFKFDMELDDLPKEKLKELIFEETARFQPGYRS
T2 sequence (P36507 whole entry, looked up): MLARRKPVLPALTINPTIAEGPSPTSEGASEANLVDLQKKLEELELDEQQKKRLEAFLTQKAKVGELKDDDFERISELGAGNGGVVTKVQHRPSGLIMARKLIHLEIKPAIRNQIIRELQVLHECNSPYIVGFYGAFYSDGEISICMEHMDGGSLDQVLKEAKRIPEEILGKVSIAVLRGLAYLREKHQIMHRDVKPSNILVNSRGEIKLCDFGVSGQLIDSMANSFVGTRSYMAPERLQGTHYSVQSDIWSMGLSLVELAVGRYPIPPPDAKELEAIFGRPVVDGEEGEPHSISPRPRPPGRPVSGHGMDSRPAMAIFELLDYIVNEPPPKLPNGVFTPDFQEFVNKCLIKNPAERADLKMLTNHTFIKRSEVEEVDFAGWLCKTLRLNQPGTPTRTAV
T2 sequence (Q02750 whole entry, looked up): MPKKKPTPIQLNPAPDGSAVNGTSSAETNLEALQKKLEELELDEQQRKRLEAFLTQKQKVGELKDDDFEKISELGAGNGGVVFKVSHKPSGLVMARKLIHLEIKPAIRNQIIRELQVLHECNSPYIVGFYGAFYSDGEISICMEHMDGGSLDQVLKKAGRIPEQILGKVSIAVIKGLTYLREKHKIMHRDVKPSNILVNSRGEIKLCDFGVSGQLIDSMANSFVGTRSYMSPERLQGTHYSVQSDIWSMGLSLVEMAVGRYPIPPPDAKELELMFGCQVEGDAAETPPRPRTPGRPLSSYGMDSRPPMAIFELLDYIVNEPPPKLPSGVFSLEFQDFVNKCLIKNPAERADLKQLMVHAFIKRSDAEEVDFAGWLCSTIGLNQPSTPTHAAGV
T1 sequence (P28482 whole entry): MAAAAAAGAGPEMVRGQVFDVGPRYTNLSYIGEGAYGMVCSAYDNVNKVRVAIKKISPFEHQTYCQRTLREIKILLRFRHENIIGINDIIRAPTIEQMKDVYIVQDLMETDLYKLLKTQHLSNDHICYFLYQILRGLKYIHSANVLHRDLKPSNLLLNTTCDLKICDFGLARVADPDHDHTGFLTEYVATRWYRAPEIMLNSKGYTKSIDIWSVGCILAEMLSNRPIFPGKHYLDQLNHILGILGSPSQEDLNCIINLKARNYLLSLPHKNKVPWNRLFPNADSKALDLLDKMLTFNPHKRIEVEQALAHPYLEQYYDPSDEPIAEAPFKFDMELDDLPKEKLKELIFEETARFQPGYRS
Sequence of Testis-specific serine/threonine-protein kinase 2 (Q96PF2 whole entry): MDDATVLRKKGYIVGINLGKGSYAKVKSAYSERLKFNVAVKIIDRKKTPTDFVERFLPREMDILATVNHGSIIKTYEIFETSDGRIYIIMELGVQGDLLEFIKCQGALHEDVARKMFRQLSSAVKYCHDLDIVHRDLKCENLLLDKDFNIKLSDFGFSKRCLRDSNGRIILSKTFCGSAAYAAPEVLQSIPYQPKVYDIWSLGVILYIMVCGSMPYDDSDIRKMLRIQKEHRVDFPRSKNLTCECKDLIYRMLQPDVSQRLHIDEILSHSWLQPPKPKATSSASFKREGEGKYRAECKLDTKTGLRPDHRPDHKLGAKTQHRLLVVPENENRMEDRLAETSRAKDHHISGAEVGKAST
Sequence of Cyclin-dependent kinase 6 (Q00534 whole entry): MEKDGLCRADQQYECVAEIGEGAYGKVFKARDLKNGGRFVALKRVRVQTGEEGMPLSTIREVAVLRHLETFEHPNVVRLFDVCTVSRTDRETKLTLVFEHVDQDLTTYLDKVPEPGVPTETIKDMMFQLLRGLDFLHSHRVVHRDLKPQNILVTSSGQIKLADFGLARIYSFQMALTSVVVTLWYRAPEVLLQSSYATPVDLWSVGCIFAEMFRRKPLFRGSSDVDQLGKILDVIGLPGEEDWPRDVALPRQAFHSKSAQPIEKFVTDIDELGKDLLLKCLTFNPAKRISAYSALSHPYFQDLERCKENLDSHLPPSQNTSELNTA
Sequence of Vascular endothelial growth factor receptor 1 (P17948 whole entry): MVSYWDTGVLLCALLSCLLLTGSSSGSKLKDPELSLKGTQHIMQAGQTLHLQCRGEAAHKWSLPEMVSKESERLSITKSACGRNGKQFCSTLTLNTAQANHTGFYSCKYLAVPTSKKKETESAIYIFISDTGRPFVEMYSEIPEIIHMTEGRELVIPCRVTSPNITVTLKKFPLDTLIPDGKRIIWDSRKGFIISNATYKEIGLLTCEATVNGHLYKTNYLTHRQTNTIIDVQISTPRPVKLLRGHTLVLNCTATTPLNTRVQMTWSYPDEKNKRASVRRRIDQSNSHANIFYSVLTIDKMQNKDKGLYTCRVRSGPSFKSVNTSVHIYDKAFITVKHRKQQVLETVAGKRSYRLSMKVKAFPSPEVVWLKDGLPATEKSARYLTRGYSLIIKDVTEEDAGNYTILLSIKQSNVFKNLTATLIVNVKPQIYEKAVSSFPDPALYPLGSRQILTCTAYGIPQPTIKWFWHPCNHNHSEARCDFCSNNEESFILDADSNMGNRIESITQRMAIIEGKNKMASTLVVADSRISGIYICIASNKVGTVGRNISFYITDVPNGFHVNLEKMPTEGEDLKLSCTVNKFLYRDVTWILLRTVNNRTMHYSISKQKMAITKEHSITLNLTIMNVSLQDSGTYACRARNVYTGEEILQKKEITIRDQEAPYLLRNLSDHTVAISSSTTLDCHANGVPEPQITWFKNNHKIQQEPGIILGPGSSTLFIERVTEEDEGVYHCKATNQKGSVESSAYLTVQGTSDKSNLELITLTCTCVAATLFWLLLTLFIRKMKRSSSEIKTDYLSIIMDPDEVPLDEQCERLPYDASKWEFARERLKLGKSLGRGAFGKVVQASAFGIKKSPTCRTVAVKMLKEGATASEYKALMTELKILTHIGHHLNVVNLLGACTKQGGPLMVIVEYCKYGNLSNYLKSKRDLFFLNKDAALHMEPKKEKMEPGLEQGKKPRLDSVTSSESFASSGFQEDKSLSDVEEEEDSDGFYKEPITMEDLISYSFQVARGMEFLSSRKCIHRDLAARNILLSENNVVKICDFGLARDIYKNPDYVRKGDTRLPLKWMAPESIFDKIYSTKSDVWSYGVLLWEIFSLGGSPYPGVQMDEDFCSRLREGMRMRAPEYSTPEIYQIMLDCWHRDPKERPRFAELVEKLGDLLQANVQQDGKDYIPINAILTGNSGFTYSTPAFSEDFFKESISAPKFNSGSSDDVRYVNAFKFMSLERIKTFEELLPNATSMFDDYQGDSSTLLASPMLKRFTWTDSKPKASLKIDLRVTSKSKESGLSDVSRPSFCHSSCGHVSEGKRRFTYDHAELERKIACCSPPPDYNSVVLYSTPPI
Sequence of Dual specificity mitogen-activated protein kinase kinase 1 (Q02750 whole entry): as the sequence (Q02750 whole entry, looked up) above
Sequence of Mitogen-activated protein kinase 11 (Q15759 whole entry): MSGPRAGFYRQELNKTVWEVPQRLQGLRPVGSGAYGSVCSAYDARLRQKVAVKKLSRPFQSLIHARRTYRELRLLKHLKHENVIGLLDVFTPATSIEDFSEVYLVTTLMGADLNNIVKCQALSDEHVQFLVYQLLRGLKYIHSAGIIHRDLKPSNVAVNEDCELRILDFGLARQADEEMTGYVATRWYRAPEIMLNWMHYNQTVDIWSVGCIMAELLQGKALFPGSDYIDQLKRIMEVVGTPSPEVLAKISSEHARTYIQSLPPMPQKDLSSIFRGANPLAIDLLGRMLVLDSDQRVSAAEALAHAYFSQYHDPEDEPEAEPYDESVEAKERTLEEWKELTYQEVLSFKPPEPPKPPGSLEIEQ

Structure (SMILES): O=C(NOC[C@H](O)CO)c1ccc(F)c(F)c1Nc1ccc(I)cc1F [MIRDAMETINIB]
IC50 [1]: > 40 µM
Kd [2]: > 10 µM
Kd [3]: > 10 µM
IC50 [4]: 0.025 µM

Structure (SMILES): O=C(Nc1ccc(O)c(Cl)c1)[C@@H]1CCN(CC(=O)N2CCN(c3ccc(-c4ccsc4)cc3)CC2)C1
IC50 [1]: 20 µM
Activity [5]: inactive
Activity [6]: inactive
Kd [2]: 0.98 µM
Kd [3]: 0.29 µM
IC50 [4]: 2.1 µM

Structure (SMILES): CC(=O)c1ccc(N2CCN(C(=O)CN3CCC(C(=O)Nc4ccc(O)cc4)C3)CC2)cc1 (racemic)
IC50 [1]: 18.6 µM
Activity [5]: inactive
Activity [6]: inactive
Kd [2]: 1.89 µM
Kd [3]: 1.06 µM
IC50 [4]: 4 µM

Structure (SMILES): O=C(Nc1ccc(O)c(Cl)c1)[C@@H]1CCN(CC(=O)N2CCN(c3cccc(Cl)c3)CC2)C1
IC50 [1]: 2.1 µM
Activity [5]: inactive
Activity [6]: inactive
Kd [2]: 0.15 µM
Kd [3]: 0.07 µM
IC50 [4]: 0.7 µM

Structure (SMILES): CC(=O)c1ccc(N2CCN(C(=O)CN3CC[C@H](C(=O)Nc4ccc(O)c(Cl)c4)C3)CC2)cc1
IC50 [1]: 32 µM
Activity [5]: inactive
Activity [6]: inactive
Kd [2]: 0.87 µM
Kd [3]: 0.36 µM
IC50 [4]: 3.6 µM

Structure (SMILES): O=C(Nc1ccc(O)c(Cl)c1)[C@@H]1CCN(CC(=O)N2CCN(c3ccc(Br)cc3)CC2)C1
IC50 [1]: 8.2 µM
Activity [5]: inactive
Activity [6]: inactive
Kd [2]: 2.65 µM
Kd [3]: 0.93 µM
IC50 [4]: 5 µM

Structure (SMILES): CC(=O)c1ccc(N2CCN(C(=O)CN3CC[C@@H](C(=O)Nc4ccc(O)c(C)c4)C3)CC2)cc1
IC50 [1]: 2.5 µM
Activity [5]: inactive
Activity [6]: inactive
IC50 [4]: 4.2 µM

Structure (SMILES): CC(=O)c1ccc(N2CCN(C(=O)CN3CC[C@@H](C(=O)Nc4cc(Cl)c(O)c(Cl)c4)C3)CC2)cc1
Activity [5]: inactive
Activity [6]: inactive
Kd [2]: > 10 µM
Kd [3]: > 10 µM
IC50 [4]: > 10 µM

Structure (SMILES): CC(=O)c1ccc(N2CCN(C(=O)CN3CC[C@@H](C(=O)Nc4ccc(O)c(Br)c4)C3)CC2)cc1
IC50 [1]: 3.6 µM
Activity [5]: inactive
Activity [6]: inactive
IC50 [4]: 0.44 µM

Structure (SMILES): CC(=O)c1ccc(N2CCN(C(=O)CN3CCC(C(=O)Nc4ccc(O)c(Cl)c4)C3)CC2)cc1 (racemic)
IC50 [1]: 4.2 µM
Activity [5]: inactive
Activity [6]: inactive
Kd [2]: 0.27 µM
Kd [3]: 0.15 µM
IC50 [4]: 1.2 µM

Structure (SMILES): O=C(Nc1ccc(O)c(Cl)c1)[C@@H]1CCN(CC(=O)N2CCN(c3ccc(-c4ccccc4)cc3)CC2)C1
IC50 [1]: 4.4 µM
Activity [5]: inactive
Activity [6]: inactive
Kd [2]: 0.72 µM
Kd [3]: 0.15 µM
IC50 [4]: 5.6 µM

Structure (SMILES): CC(=O)c1ccc(N2CCN(C(=O)CN3CC[C@@H](C(=O)Nc4ccc(O)c(F)c4)C3)CC2)cc1
IC50 [1]: 11.6 µM
Activity [5]: inactive
Activity [6]: inactive
Kd [2]: 0.63 µM
Kd [3]: 0.28 µM
IC50 [4]: 1.3 µM

Continued by falling IC50 [4], values first:

IC50 [1]: 50 µM
Activity [5]: inactive
Activity [6]: inactive
Kd [2]: > 10 µM
Kd [3]: > 10 µM
IC50 [4]: 12.7 µM
Structure (SMILES): CC(=O)c1ccc(N2CCN(C(=O)CN3CC[C@@H](C(=O)Nc4ccc(O)cc4Cl)C3)CC2)cc1

IC50 [1]: 12.2 µM
Activity [5]: inactive
Activity [6]: inactive
Kd [2]: 1.65 µM
Kd [3]: 0.92 µM
IC50 [4]: 3.4 µM
Structure (SMILES): O=C(Nc1ccc(O)cc1)C1CCN(CC(=O)N2CCN(c3cccc(Cl)c3)CC2)C1 (racemic)

IC50 [1]: 5.5 µM
Activity [5]: inactive
Activity [6]: inactive
Kd [2]: 0.33 µM
Kd [3]: 0.12 µM
IC50 [4]: 1.4 µM
Structure (SMILES): O=C(Nc1ccc(O)c(Cl)c1)[C@@H]1CCN(CC(=O)N2CCN(c3ccc(-c4ccoc4)cc3)CC2)C1

IC50 [1]: 1.6 µM
Activity [5]: inactive
Activity [6]: inactive
Kd [2]: 0.27 µM
Kd [3]: 0.17 µM
IC50 [4]: 0.48 µM
Structure (SMILES): O=C(Nc1ccc(O)c(Cl)c1)[C@@H]1CCN(CC(=O)N2CCN(c3nc4ccccc4s3)CC2)C1

IC50 [1]: 2.6 µM
IC50 [8]: > 30 µM
IC50 [9]: > 30 µM
IC50 [10]: > 50 µM
IC50 [11]: > 30 µM
IC50 [12]: > 30 µM
IC50 [13]: > 30 µM
IC50 [14]: > 30 µM
IC50 (Ephrin type-B receptor 4): > 30 µM
IC50 [15]: > 30 µM
IC50 [16]: > 30 µM
IC50 [17]: > 30 µM
IC50 [18]: > 30 µM
IC50 [19]: > 30 µM
IC50 [20]: > 30 µM
IC50 [21]: > 30 µM
IC50 [22]: > 30 µM
IC50 [23]: > 30 µM
IC50 [24]: > 30 µM
IC50 [25]: > 30 µM
IC50 [26]: > 30 µM
IC50 [27]: 27 µM
IC50 [28]: > 50 µM
IC50 [29]: > 50 µM
IC50 [30]: > 20 µM
IC50 [31]: > 50 µM
IC50 [32]: > 50 µM
IC50 [33]: > 50 µM
IC50 [34]: > 50 µM
inhibition [36]: Dose-dependent effect
Activity [5]: inactive
Activity [6]: inactive
Kd [2]: 0.14 µM
Kd [3]: 0.05 µM
IC50 [4]: 0.36 µM
Structure (SMILES): CC(=O)c1ccc(N2CCN(C(=O)CN3CC[C@@H](C(=O)Nc4ccc(O)c(Cl)c4)C3)CC2)cc1
IC50 (A2058 [7]): 28.8 µM
inhibition (A2058 [35]): Dose-dependent effect
IC50 [37]: 11.5 µM
IC50 (COLO 205): 10.8 µM
IC50 (CHL-1): > 100 µM
